# Reference: ChEMBL document CHEMBL3853270, “Influence of Birch Bark Triterpenes on Keratinocytes and Fibroblasts from Diabetic and Nondiabetic Donors” (2016)
# Calls of active or inactive are those of the source. The calls are words filed in the database; no cut-off is given here.
# Tests used:
# [1] = target: Ras-related C3 botulinum toxin substrate 1 (Homo sapiens) (UniProt P63000); experiment: Activation of Rac1 in human diabetic primary keratinocytes at 10 nM after 20 mins by immunoblot method
# Procedure, shortened: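 Primary keratinocytes from a diabetic adult donor (NHK-d), exposed 20 min. Lysed in glycerol/Tris pH 7.4/NaCl/NP-40/MgCl2/PMSF buffer and cleared at 4 °C. Supernatant incubated 1 h at 4 °C with glutathione-sepharose beads carrying GST-PAK to pull down active GTP-bound Rac1. Blotted on a 13% gel, probed with anti-Rac1 (1:2.000) and detected by ECL; total Rac1 also measured. CNF1 (2 nM) positive control, n = 3.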
# Keratinocyte [2] = experiment: Effect on pro-inflammatory related gene expression in diabetic adult human primary keratinocytes assessed as PTGS2 mRNA levels at 1.96 uM after 6 hrs by qPCR analysis; type: functional
# Keratinocyte [3] = experiment: Effect on antioxidant related gene expression in non-diabetic adult human primary keratinocytes assessed as SOD2 mRNA levels at 1.96 uM after 6 hrs by qPCR analysis; type: functional
# Keratinocyte [4] = experiment: Effect on antioxidant related gene expression in non-diabetic young human primary keratinocytes assessed as SOD2 mRNA levels at 9.81 uM after 6 hrs by qPCR analysis; type: functional
# Fibroblast [5] = experiment: Effect on antiinflammatory related gene expression in diabetic adult human primary fibroblasts assessed as NFKBIA mRNA levels at 9.81 uM after 6 hrs by qPCR analysis; type: functional
# Procedure, shortened: (§1)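 Primary dermal fibroblasts from one nondiabetic young, one nondiabetic adult and one diabetic adult donor; 320 000 cells per sample, 6 h at 1.96 or 9.81 μM. RNA measured on a high-throughput qPCR chip. Fold change versus 0.1% DMSO control, four independent experiments, SD, one-way ANOVA with Bonferroni post-test.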
# Fibroblast [6] = experiment: Effect on pro-inflammatory related gene expression in non-diabetic young human primary fibroblasts assessed as PTGS2 mRNA levels at 9.81 uM after 6 hrs by qPCR analysis; type: functional
# Fibroblast [7] = experiment: Effect on growth factor related gene expression in non-diabetic adult human primary fibroblasts assessed as VEGFA mRNA levels at 1.96 uM after 6 hrs by qPCR analysis; type: functional
# Procedure, shortened: (§2)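 Primary human dermal fibroblasts (young or adult nondiabetic, adult diabetic donor) were treated for 6 h against a 0.1% DMSO solvent control. RNA from 320 000 cells per sample was measured by Fluidigm Biomark high-throughput qPCR. Values are fold change relative to solvent control, from four independent experiments, with SD. One-way ANOVA with Bonferroni post-test was applied.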
# [8] = Effect on wound healing activity in non-diabetic adult human primary fibroblasts assessed as upregulation of soluble VCAM1 protein levels at 1.96 uM after 24 hrs by bead-based suspension array analysis; type: functional; details: Fibroblast
# [9] = Effect on wound healing activity in diabetic adult human primary keratinocytes assessed as upregulation of TNFalpha protein levels at 1.96 uM after 24 hrs by bead-based suspension array analysis; type: functional; details: Keratinocyte
# Keratinocyte [10] = experiment: Effect on growth factor related gene expression in diabetic adult human primary keratinocytes assessed as VEGFA mRNA levels at 1.96 uM after 6 hrs by qPCR analysis; type: functional
# Procedure, shortened: (§3)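 Primary human keratinocytes (nondiabetic young or adult, diabetic adult donors) were exposed to compound for 6 h, with 0.1% DMSO as solvent control. Total RNA came from 400 000 cells per sample and was assayed on a Fluidigm Biomark high-throughput qPCR chip. Results are fold change vs solvent control, from 2−4 independent experiments on two donors per group, with SD. Groups were compared by one-way ANOVA with Bonferroni post-test.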
# Fibroblast [11] = experiment: Effect on chemokines related gene expression in non-diabetic young human primary fibroblasts assessed as CCL2 mRNA levels at 1.96 uM after 6 hrs by qPCR analysis; type: functional
# Fibroblast [12] = experiment: Effect on growth factor related gene expression in non-diabetic young human primary fibroblasts assessed as VEGFA mRNA levels at 9.81 uM after 6 hrs by qPCR analysis; type: functional; procedure, shortened: as §2
# Fibroblast [13] = experiment: Effect on antiinflammatory related gene expression in non-diabetic adult human primary fibroblasts assessed as NFKBIA mRNA levels at 1.96 uM after 6 hrs by qPCR analysis; type: functional; procedure, shortened: as §1
# Keratinocyte [14] = experiment: Effect on antiinflammatory related gene expression in non-diabetic adult human primary keratinocytes assessed as NFKBIA mRNA levels at 1.96 uM after 6 hrs by qPCR analysis; type: functional
# Procedure, shortened: (§4)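 Primary keratinocytes from nondiabetic young and adult and diabetic adult donors; 400 000 cells per sample, 6 h exposure at 1.96 or 9.81 μM. RNA extracted and read on a high-throughput qPCR chip. Results are fold change versus 0.1% DMSO solvent control from 5−7 independent experiments over two donors per group, SD, one-way ANOVA with Bonferroni post-test.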
# [15] = Effect on wound healing activity in non-diabetic adult human primary keratinocytes assessed as upregulation of MIP1alpha protein levels at 1.96 uM after 24 hrs by bead-based suspension array analysis; type: functional; details: Keratinocyte
# Keratinocyte [16] = experiment: Effect on cellular connection related gene expression in non-diabetic young human primary keratinocytes assessed as GJB2 mRNA levels at 1.96 uM after 6 hrs by qPCR analysis; type: functional
# Keratinocyte [17] = experiment: Effect on growth factor related gene expression in non-diabetic young human primary keratinocytes assessed as GDF15 mRNA levels at 1.96 uM after 6 hrs by qPCR analysis; type: functional; procedure, shortened: as §3
# [18] = Effect on wound healing activity in diabetic adult human primary fibroblasts assessed as upregulation of soluble VCAM1 protein levels at 1.96 uM after 24 hrs by bead-based suspension array analysis; type: functional; details: Fibroblast
# Keratinocyte [19] = experiment: Effect on chemokines related gene expression in diabetic adult human primary keratinocytes assessed as IL8 mRNA levels at 1.96 uM after 6 hrs by qPCR analysis; type: functional
# Keratinocyte [20] = experiment: Effect on pro-inflammatory related gene expression in non-diabetic adult human primary keratinocytes assessed as TNF mRNA levels at 9.81 uM after 6 hrs by qPCR analysis; type: functional
# Fibroblast [21] = experiment: Effect on adhesion molecules related gene expression in diabetic adult human primary fibroblasts assessed as ICAM1 mRNA levels at 9.81 uM after 6 hrs by qPCR analysis; type: functional
# Procedure, shortened: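 Dermal fibroblasts from nondiabetic adult and diabetic adult donors, exposed for 6 h at 1.96 or 9.81 μM. ICAM-1 and VCAM-1 mRNA measured by standard qRT-PCR, n = 3. Fold change versus 0.1% DMSO control, SD, one-way ANOVA with Bonferroni post-test.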
# Keratinocyte [22] = experiment: Effect on cellular connection related gene expression in non-diabetic young human primary keratinocytes assessed as CLDN4 mRNA levels at 1.96 uM after 6 hrs by qPCR analysis; type: functional
# Keratinocyte [23] = experiment: Effect on MMP1 mRNA expression levels in diabetic adult human primary keratinocytes at 9.81 uM after 6 hrs by qPCR analysis; type: functional; procedure, shortened: as §4
# Keratinocyte [24] = experiment: Effect on pro-inflammatory related gene expression in non-diabetic adult human primary keratinocytes assessed as IL6 mRNA levels at 1.96 uM after 6 hrs by qPCR analysis; type: functional
# [25] = Effect on wound healing activity in diabetic adult human primary keratinocytes assessed as upregulation of IL8 protein levels at 1.96 uM after 24 hrs by bead-based suspension array analysis; type: functional; details: Keratinocyte
# Fibroblast [26] = experiment: Effect on chemokines related gene expression in non-diabetic adult human primary fibroblasts assessed as WDR26 mRNA levels at 1.96 uM after 6 hrs by qPCR analysis; type: functional
structure (smiles),measurement,setting,value
C=C(C)[C@@H]1CC[C@]2(CO)CC[C@]3(C)[C@H](CC[C@@H]4[C@@]5(C)CC[C@H](O)C(C)(C)[C@@H]5CC[C@]43C)[C@@H]12 [BETULIN],Activity,[1],Active
same,fold change (FC),Keratinocyte [2],1.3
same,fold change (FC),Keratinocyte [3],1.3
same,fold change (FC),Keratinocyte [4],1.4
same,fold change (FC),Fibroblast [5],1.4
same,fold change (FC),Fibroblast [6],14.7
same,fold change (FC),Fibroblast [7],1.4
same,Activity,[8],Active
same,Activity,[9],Active
same,fold change (FC),Keratinocyte [10],1.6
same,fold change (FC),Fibroblast [11],4.3
same,fold change (FC),Fibroblast [12],2
same,fold change (FC),Fibroblast [13],7.5
same,fold change (FC),Keratinocyte [14],1.4
same,Activity,[15],Active
same,fold change (FC),Keratinocyte [16],0.8
same,fold change (FC),Keratinocyte [17],1
same,Activity,[18],Active
same,fold change (FC),Keratinocyte [19],16.5
same,fold change (FC),Keratinocyte [20],6.1
same,fold change (FC),Fibroblast [21],2.3
same,fold change (FC),Keratinocyte [22],1.5
same,fold change (FC),Keratinocyte [23],1.8
same,fold change (FC),Keratinocyte [24],16.2
same,Activity,[25],Active
same,fold change (FC),Fibroblast [26],0.9
